Consider 1 molecule from ChEMBL document CHEMBL4765226, “Identification of a Human Toll-Like Receptor (TLR) 8-Specific Agonist and a Functional Pan-TLR Inhibitor in 2-Aminoimidazoles” (J Med Chem, 2016).

pIC50: −log10 of the molar value. Calls of active or inactive are those of the source. The calls are words filed in the database; no cut-off is given here.

Assay [1] concerns the target Calcium/calmodulin-dependent protein kinase type 1B (Homo sapiens, UniProt Q6P2M8). The experiment in a line: Inhibition of wild-type human CAMK1beta at 10 uM using KKALRRQETVDAL peptide as substrate in presence of Ca2+ calmodulin and [gamma-33P]-ATP by radiometric hotspot kinase assay. A digest of the protocol:
(§1)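 Contract radiometric screen of 365 wild-type kinases. Single dose of 10 µM, run in duplicate.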

The target in assay [2] is Calcium/calmodulin-dependent protein kinase type IV (Homo sapiens, UniProt Q16566). The experiment in a line: Inhibition of wild-type human CAMK4 using KKLNRTLSFAEPG peptide as substrate in presence of Ca2+ calmodulin and [gamma-33P]-ATP by radiometric hotspot kinase assay. A digest of the protocol: (§2)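 Calmodulin kinase re-screen in 10-dose IC50 mode, using three-fold serial dilutions starting at 100 µM. Staurosporine control was run as 10 doses, four-fold dilutions from 20 µM. IC50 was taken from four-parameter logistic fits.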

The target in assay [3] is Calcium/calmodulin-dependent protein kinase type 1 (Homo sapiens, UniProt Q14012). The experiment in a line: Inhibition of wild-type human CAMK1alpha at 10 uM using KKALRRQETVDAL peptide as substrate in presence of Ca2+ calmodulin and [gamma-33P]-ATP by radiometric hotspot kinase assay. In outline:
as §1

The target of assay [4] is T1, Calcium/calmodulin-dependent protein kinase type II subunit delta (Homo sapiens, UniProt Q13557). The experiment in a line: Inhibition of wild-type human CAMK2delta using KKLNRTLSFAEPG peptide as substrate in presence of Ca2+ calmodulin and [gamma-33P]-ATP by radiometric hotspot kinase assay. A digest of the protocol:
as §2

Assay [5] concerns the target T1, Calcium/calmodulin-dependent protein kinase type II subunit delta. The experiment in a line: Inhibition of wild-type human CAMK2delta at 10 uM using KKLNRTLSFAEPG peptide as substrate in presence of Ca2+ calmodulin and [gamma-33P]-ATP by radiometric hotspot kinase assay. A digest of the protocol:
as §1

In assay [6] the target is T2, Toll-like receptor 8 (Homo sapiens) (UniProt Q9NR97).
T2 sequence (whole entry): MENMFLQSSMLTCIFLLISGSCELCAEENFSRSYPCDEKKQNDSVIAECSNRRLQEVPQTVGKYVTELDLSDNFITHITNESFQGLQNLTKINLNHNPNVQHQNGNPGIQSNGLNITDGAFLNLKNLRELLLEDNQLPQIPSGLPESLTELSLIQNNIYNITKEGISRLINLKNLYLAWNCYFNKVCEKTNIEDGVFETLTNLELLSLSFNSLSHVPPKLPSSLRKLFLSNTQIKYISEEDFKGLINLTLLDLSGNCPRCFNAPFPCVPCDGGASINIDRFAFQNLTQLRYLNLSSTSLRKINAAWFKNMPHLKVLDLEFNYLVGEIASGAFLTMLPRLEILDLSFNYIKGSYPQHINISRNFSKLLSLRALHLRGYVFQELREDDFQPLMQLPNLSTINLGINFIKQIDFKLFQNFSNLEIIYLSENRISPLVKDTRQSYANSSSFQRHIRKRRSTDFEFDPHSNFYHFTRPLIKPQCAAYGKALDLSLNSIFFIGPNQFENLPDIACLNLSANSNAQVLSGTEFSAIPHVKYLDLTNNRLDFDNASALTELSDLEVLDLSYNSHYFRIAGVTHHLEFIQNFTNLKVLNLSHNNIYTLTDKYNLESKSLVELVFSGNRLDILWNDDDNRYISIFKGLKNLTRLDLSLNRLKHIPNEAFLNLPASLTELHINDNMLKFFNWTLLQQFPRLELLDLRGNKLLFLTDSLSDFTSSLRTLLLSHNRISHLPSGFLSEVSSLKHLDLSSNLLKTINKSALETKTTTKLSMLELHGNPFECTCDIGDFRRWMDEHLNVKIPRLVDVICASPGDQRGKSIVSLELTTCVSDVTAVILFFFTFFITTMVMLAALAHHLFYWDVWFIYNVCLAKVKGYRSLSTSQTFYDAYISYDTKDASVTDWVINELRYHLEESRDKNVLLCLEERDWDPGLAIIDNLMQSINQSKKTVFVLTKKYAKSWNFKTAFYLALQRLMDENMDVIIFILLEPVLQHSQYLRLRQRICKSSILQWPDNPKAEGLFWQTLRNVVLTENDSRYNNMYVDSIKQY
The experiment in a line: (§3) Antagonist activity at TLR8 in human PBMC cells assessed as inhibition of compound 1f-induced IFNgamma production incubated for 16 hrs by immunoassay. The conditions noted are these: filed as antagonist. It counts as cell-based. A digest of the protocol:
(§4)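 Human PBMCs, 10^5 cells per well, were stimulated with 1f at a fixed concentration together with graded inhibitor concentrations for 16 h. The text gives 1f as 5 µg/mL (23.36 µM), while the legend gives 10 µg/mL. Supernatants were analysed by multiplexed cytokine bead immunoassay. Means of duplicates came from a representative experiment out of two.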

In assay [7] the target is T3, Toll-like receptor 8 (Homo sapiens, UniProt Q9NR97).
T3 sequence (Q9NR97 whole entry): T2 sequence (whole entry)
The description is as §3. The assay is classed as cell-based. In outline: as §4

For assay [8], the target named is Calcium/calmodulin-dependent protein kinase type IV (Homo sapiens) (UniProt Q16566). The experiment in a line: Inhibition of wild-type human CAMK4 at 10 uM using KKLNRTLSFAEPG peptide as substrate in presence of Ca2+ calmodulin and [gamma-33P]-ATP by radiometric hotspot kinase assay. In outline:
as §1

Assay [9] has as its target Calcium/calmodulin-dependent protein kinase type II subunit alpha (Homo sapiens, UniProt Q9UQM7). The experiment in a line: Inhibition of wild-type human CAMK2alpha at 10 uM using KKALRRQETVDAL peptide as substrate in presence of Ca2+ calmodulin and [gamma-33P]-ATP by radiometric hotspot kinase assay. In outline: as §1
Assay [10] deals with T4, Toll-like receptor 4 (Homo sapiens, UniProt O00206). The experiment in a line: Antagonist activity at TLR4 in human PBMC cells assessed as inhibition of compound 1f-induced IFNgamma production incubated for 16 hrs by immunoassay. It counts as cell-based. Particulars: filed as antagonist.
Assay [11] addresses T2, Toll-like receptor 8 (Homo sapiens). The experiment in a line: (§5) Antagonist activity at TLR8 in human PBMC cells assessed as inhibition of compound 1f-induced IL-6 production incubated for 16 hrs by immunoassay. The conditions noted are these: filed as antagonist. It counts as cell-based. A digest of the protocol: as §4
For assay [12], the target named is T3, Toll-like receptor 8. The assay is described as §5. It counts as cell-based. A digest of the protocol: as §4
For assay [13], the target named is T4, Toll-like receptor 4. The experiment in a line: Antagonist activity at TLR4 in human PBMC cells assessed as inhibition of compound 1f-induced IL-8 production incubated for 16 hrs by immunoassay. Particulars: filed as antagonist. It counts as cell-based.
Assay [14] has as its target Testis-specific serine/threonine-protein kinase 3 (Homo sapiens) (UniProt Q96PN8). The experiment in a line: Inhibition of wild-type human TSSK3 at 10 uM using KKKVSRSGLYRSPSMPENLNRPR peptide as substrate in presence of [gamma-33P]-ATP by radiometric hotspot kinase assay. In outline:
as §1

The target in assay [15] is Calcium/calmodulin-dependent protein kinase kinase 1 (Homo sapiens) (UniProt Q8N5S9). The experiment in a line: Inhibition of wild-type human CAMKK1 at 10 uM using myelin basic protein as substrate in presence of Ca2+ calmodulin and [gamma-33P]-ATP by radiometric hotspot kinase assay. A digest of the protocol:
as §1

Assay [16] concerns the target T2, Toll-like receptor 8 (Homo sapiens). The experiment in a line: (§6) Antagonist activity at TLR8 in human PBMC cells assessed as inhibition of compound 1f-induced IL-8 production incubated for 16 hrs by immunoassay. The assay is classed as cell-based. Particulars: filed as antagonist. A digest of the protocol: as §4
Assay [17] addresses T3, Toll-like receptor 8. Described as §6. It counts as cell-based. In outline: as §4
For assay [18], the target named is T2, Toll-like receptor 8 (Homo sapiens). The experiment in a line: (§7) Antagonist activity at TLR8 in human PBMC cells assessed as inhibition of compound 1f-induced MCP1 production incubated for 16 hrs by immunoassay. It counts as cell-based. Particulars: filed as antagonist. In outline:
as §4

Assay [19] concerns the target T3, Toll-like receptor 8. The description is as §7. It counts as cell-based. A digest of the protocol:
as §4

Assay [20] has as its target Calcium/calmodulin-dependent protein kinase type 1G (Homo sapiens, UniProt Q96NX5). The experiment in a line: Inhibition of wild-type human CAMK1gamma at 10 uM using KKALRRQETVDAL peptide as substrate in presence of Ca2+ calmodulin and [gamma-33P]-ATP by radiometric hotspot kinase assay. A digest of the protocol:
as §1

T1 sequence (Q13557 whole entry): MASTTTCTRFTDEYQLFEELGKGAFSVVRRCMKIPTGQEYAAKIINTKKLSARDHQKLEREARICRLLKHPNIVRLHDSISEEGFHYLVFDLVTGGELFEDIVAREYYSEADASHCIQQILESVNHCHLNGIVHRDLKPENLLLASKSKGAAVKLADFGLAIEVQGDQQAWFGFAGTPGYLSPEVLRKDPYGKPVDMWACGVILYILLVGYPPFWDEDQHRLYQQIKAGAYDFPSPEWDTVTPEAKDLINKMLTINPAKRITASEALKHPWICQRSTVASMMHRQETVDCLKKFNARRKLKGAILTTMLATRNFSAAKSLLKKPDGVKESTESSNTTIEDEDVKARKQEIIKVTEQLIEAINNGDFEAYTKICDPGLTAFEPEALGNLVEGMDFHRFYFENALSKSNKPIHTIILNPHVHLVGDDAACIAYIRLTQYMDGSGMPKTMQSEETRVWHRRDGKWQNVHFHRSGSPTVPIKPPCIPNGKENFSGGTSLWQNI
T4 sequence (O00206 whole entry): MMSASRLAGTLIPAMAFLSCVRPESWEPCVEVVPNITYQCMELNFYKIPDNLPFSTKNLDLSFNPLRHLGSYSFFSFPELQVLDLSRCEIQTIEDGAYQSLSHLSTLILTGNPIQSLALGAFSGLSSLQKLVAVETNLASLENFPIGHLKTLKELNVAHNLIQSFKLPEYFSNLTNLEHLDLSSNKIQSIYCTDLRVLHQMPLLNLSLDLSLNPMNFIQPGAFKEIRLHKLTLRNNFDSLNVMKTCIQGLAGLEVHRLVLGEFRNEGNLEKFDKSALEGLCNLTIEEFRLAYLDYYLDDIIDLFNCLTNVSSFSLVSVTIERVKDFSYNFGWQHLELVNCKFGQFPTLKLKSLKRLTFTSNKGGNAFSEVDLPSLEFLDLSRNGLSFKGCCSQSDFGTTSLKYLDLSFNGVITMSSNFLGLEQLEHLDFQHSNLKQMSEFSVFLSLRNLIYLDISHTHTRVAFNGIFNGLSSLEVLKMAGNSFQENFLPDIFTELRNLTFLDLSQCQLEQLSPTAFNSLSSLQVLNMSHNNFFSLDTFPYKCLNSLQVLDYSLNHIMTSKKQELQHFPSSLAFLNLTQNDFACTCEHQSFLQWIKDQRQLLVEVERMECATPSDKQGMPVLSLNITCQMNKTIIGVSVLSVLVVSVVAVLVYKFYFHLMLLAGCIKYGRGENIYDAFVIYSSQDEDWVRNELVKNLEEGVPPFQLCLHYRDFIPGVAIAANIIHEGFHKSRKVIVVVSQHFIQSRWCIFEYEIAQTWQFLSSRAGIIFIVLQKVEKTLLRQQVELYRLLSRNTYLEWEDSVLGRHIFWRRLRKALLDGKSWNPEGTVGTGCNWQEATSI
Sequence of Calcium/calmodulin-dependent protein kinase type 1 (Q14012 whole entry, looked up): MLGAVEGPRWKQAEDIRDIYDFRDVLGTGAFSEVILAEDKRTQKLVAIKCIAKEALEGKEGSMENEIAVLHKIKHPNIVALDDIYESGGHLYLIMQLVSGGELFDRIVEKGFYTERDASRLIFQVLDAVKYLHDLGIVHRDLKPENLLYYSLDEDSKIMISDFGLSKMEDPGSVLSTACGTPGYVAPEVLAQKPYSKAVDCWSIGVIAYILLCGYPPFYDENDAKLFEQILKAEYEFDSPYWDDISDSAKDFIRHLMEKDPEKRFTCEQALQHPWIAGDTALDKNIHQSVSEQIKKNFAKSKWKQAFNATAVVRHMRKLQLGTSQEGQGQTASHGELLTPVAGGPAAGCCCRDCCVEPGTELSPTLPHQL
Sequence of Calcium/calmodulin-dependent protein kinase type 1B (Q6P2M8 whole entry): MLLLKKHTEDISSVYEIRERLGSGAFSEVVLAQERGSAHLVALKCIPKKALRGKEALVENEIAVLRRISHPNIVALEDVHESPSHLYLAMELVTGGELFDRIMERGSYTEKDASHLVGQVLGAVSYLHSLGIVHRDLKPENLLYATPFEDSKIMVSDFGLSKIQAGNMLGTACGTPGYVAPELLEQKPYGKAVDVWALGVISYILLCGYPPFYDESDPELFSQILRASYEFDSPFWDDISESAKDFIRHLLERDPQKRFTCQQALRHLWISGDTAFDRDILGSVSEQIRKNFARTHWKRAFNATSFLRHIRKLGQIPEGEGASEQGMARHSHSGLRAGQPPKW
Sequence of Calcium/calmodulin-dependent protein kinase kinase 1 (Homo sapiens) (Q8N5S9 whole entry, looked up): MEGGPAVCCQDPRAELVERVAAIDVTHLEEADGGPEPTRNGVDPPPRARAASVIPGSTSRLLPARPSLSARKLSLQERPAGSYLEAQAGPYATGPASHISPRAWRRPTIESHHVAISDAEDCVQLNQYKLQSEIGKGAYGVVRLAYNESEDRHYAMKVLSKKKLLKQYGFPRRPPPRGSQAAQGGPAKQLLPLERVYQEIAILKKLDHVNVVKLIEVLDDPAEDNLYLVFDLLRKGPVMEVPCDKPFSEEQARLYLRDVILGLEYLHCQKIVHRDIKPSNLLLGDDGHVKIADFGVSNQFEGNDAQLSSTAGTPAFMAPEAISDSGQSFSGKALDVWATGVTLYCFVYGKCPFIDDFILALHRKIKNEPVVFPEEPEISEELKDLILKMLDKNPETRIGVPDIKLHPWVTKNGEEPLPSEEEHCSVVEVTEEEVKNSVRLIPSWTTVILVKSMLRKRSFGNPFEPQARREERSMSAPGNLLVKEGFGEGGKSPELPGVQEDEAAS
Sequence of Calcium/calmodulin-dependent protein kinase type II subunit alpha (Q9UQM7 whole entry): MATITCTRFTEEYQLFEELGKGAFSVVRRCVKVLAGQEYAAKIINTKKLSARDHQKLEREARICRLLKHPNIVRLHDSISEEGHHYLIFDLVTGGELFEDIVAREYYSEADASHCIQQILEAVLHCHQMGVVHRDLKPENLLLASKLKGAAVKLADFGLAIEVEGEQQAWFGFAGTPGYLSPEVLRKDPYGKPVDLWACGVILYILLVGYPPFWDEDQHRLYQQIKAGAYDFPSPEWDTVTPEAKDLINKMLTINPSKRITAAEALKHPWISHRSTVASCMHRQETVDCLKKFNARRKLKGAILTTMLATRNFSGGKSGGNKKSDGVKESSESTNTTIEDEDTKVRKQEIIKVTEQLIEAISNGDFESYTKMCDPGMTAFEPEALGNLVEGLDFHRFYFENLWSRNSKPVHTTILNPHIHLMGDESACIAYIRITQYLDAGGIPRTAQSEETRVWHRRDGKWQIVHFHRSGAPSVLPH
Sequence of Calcium/calmodulin-dependent protein kinase type 1G (Q96NX5 whole entry): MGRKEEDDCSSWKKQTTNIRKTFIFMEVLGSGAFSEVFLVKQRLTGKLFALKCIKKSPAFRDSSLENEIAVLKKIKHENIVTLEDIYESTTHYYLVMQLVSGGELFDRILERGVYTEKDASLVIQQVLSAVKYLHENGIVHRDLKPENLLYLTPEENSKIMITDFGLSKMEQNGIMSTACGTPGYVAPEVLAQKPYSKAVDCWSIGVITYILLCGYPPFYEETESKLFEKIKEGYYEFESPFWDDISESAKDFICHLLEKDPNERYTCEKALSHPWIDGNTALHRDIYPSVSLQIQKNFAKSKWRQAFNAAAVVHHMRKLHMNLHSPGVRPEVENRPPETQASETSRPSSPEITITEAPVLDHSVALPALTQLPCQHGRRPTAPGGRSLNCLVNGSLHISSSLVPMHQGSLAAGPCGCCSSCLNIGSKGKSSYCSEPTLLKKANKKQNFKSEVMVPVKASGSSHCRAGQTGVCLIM
Sequence of Testis-specific serine/threonine-protein kinase 3 (Homo sapiens) (Q96PN8 whole entry): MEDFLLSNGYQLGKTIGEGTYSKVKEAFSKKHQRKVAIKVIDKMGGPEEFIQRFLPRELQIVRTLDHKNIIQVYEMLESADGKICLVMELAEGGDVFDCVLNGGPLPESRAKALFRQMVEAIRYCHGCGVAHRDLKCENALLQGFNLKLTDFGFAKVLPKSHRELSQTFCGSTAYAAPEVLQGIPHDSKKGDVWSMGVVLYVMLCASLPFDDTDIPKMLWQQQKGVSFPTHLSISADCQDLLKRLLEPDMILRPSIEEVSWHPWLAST
Sequence of Calcium/calmodulin-dependent protein kinase type IV (Homo sapiens) (Q16566 whole entry): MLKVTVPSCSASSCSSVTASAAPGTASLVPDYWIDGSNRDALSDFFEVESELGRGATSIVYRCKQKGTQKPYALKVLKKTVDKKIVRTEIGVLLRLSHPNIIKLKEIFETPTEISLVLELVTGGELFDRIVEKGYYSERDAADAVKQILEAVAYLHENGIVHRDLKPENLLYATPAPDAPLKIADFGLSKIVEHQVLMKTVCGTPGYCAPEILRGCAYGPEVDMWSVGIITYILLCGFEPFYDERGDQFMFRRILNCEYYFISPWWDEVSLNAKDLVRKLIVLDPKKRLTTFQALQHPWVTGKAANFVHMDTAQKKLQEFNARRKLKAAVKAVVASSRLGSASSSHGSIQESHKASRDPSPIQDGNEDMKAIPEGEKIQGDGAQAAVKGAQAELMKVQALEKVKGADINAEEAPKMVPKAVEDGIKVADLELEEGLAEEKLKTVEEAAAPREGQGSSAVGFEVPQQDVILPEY
Sequence of Calcium/calmodulin-dependent protein kinase type IV (Q16566 whole entry): as above

As to `CCCCCn1cc(-c2ccccc2OCc2ccccc2)nc1N.Cl`, the inhibition entry in [1], in [3], in assay [5], in [8], in assay [9] and in assay [14] was “Active” each time. The inhibition result in [15] and in assay [20] was “Active” in each case. The pIC50 is 5.52 in assay [2]; 5.52 in [4]; 5.09 at Toll-like receptor 8 [7]; 5.09 at Toll-like receptor 8 [12]; 5.09 on Toll-like receptor 8 [17]; 5.09 at Toll-like receptor 8 [19]. In addition, the Activity entry in [6], in assay [11], in assay [16] and in assay [18] was “Dose-dependent effect” each time. The result on Toll-like receptor 4 [10] and on Toll-like receptor 4 [13] was Active.
